Source: ChEMBL document CHEMBL1148638, “Aminopyridine-based c-Jun N-terminal kinase inhibitors with cellular activity and minimal cross-kinase activity” (J Med Chem, 2006)

Legend:
[1] = biological target: Serine/threonine-protein kinase pim-2 (Homo sapiens, UniProt Q9P1W9); assay: Inhibition of Pim2
[2] = biological target: Tyrosine-protein kinase Lck (Homo sapiens, UniProt P06239)
[3] = biological target: Tyrosine-protein kinase Fyn (Homo sapiens, UniProt P06241); assay: Inhibition of Fyn
Summary of the method: (§1)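 Recombinant tyrosine kinases were incubated 1 h with biotinylated peptide (0.5 µM), ATP (10 µM to 1 mM) and inhibitor in 2% DMSO. Buffer was 50 mM Hepes pH 7.4 with MgCl2, MnCl2 and vanadate. Detection was HTRF: Eu anti-pY antibody plus streptavidin-APC, read 60 min later. IC50 came from titration curves, converted to Ki by Cheng-Prusoff.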

[4] = biological target: Fibroblast growth factor receptor (Homo sapiens, UniProt P22607+P11362+P22455+P21802); assay: Inhibition of FGFR; assay type: protein assay; summary of the method: as §1
[5] = biological target: 3-phosphoinositide-dependent protein kinase 1 (Homo sapiens) (UniProt O15530); assay: Inhibition of PDK1
[6] = biological target: Tyrosine-protein kinase JAK3 (Homo sapiens, UniProt P52333); assay: Inhibition of JAK3; summary of the method: as §1
[7] = biological target: Insulin receptor (Homo sapiens, UniProt P06213)
[8] = biological target: Tyrosine-protein kinase Lyn (Homo sapiens, UniProt P07948); assay: Inhibition of Lyn; summary of the method: as §1
[9] = biological target: Receptor tyrosine-protein kinase erbB-2 (Homo sapiens, UniProt P04626); assay: Inhibition of ErbB2; summary of the method: as §1
[10] = biological target: Tyrosine-protein kinase ABL1 (Homo sapiens, UniProt P00519); assay: Inhibition of Abl; summary of the method: as §1
[11] = biological target: Non-receptor tyrosine-protein kinase TYK2 (Homo sapiens, UniProt P29597); assay: Inhibition of Tyk2
Summary of the method: (§2)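 Tyrosine kinases (recombinant, His/GST-purified or commercial) measured by HTRF: 0.5 µM biotinylated peptide, ATP 10 µM to 1 mM, inhibitor in 2% DMSO, 1 h in 50 mM Hepes pH 7.4 with MgCl2, MnCl2, Na3VO4, DTT, BSA. IC50 from six-point titrations; Ki via Cheng-Prusoff.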

[12] = biological target: BDNF/NT-3 growth factors receptor (Homo sapiens, UniProt Q16620); assay: Inhibition of TrkB; summary of the method: as §2
[13] = biological target: High affinity nerve growth factor receptor (Homo sapiens, UniProt P04629)
[14] = biological target: Tyrosine-protein kinase Blk (Homo sapiens, UniProt P51451)
[15] = biological target: Inhibitor of nuclear factor kappa-B kinase subunit beta (Homo sapiens, UniProt O14920); assay: Inhibition of IKK-beta
Summary of the method: (§3)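 Recombinant kinases were commercial, or baculovirus-expressed and purified by His-tag or GST affinity. Each was incubated 1 h with biotinylated substrate peptide (2 µM), γ-[33P]-ATP (5 µM) and inhibitor (3-10000 nM, 2% DMSO) in 25 mM Hepes pH 7.5, 10 mM MgCl2, Na3VO4. Reactions were stopped with EDTA/NaCl and read by streptavidin FlashPlate capture. IC50 came from titrations, converted to Ki by Cheng-Prusoff.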

[16] = biological target: T1, Serine/threonine-protein kinase Sgk1 (Homo sapiens, UniProt O00141); assay: Inhibition of SGK
T1 sequence (O00141 whole entry): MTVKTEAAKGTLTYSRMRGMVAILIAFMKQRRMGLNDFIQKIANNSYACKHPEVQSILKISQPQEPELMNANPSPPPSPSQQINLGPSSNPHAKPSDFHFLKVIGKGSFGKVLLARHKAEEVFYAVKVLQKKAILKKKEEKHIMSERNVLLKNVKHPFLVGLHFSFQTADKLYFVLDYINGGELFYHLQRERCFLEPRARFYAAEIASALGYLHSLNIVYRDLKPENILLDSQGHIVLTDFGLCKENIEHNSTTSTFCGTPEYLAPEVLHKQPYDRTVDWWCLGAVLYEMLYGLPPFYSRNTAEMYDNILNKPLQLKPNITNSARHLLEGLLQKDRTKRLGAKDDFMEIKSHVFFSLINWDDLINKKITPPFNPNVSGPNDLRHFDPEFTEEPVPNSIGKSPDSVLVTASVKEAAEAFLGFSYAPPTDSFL

[17] = biological target: T2, Calcium/calmodulin-dependent protein kinase type IV (Homo sapiens, UniProt Q16566); assay: Inhibition of CaMK4; summary of the method: as §3
T2 sequence (Q16566 whole entry): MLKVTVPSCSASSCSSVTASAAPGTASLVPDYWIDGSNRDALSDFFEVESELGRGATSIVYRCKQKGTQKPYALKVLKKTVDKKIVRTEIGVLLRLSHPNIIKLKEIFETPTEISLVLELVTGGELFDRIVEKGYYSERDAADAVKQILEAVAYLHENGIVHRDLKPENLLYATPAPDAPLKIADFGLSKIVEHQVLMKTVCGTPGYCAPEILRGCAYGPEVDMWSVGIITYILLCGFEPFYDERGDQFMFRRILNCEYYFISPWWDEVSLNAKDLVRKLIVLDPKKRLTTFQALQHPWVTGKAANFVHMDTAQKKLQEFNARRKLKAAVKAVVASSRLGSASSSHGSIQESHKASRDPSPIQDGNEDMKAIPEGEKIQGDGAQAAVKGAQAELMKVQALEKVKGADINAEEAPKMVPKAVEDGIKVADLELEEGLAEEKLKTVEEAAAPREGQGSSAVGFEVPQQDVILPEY

[18] = biological target: Proto-oncogene tyrosine-protein kinase Src (Homo sapiens, UniProt P12931); assay: Inhibition of Src; summary of the method: as §2
[19] = biological target: Tyrosine-protein kinase JAK2 (Homo sapiens, UniProt O60674); assay: Inhibition of JAK2; summary of the method: as §1
[20] = biological target: Hepatocyte growth factor receptor (Homo sapiens, UniProt P08581)
[21] = biological target: Receptor-type tyrosine-protein kinase FLT3 (Homo sapiens, UniProt P36888); assay: Inhibition of Flt3; summary of the method: as §1
[22] = biological target: Fibroblast growth factor receptor 3 (Homo sapiens, UniProt P22607); assay: Inhibition of FGFR3; summary of the method: as §1
[23] = biological target: Mast/stem cell growth factor receptor Kit (Homo sapiens, UniProt P10721); assay: Inhibition of cKit; summary of the method: as §2
[24] = biological target: Macrophage colony-stimulating factor 1 receptor (Homo sapiens, UniProt P07333); assay: Inhibition of CSF1R; summary of the method: as §1
[25] = biological target: Death-associated protein kinase 3 (Homo sapiens, UniProt O43293); assay: Inhibition of ZipK
[26] = biological target: Activated CDC42 kinase 1 (Homo sapiens, UniProt Q07912); assay: Inhibition of CDC42; summary of the method: as §3
[27] = biological target: Serine/threonine-protein kinase PAK 4 (Homo sapiens, UniProt O96013); assay: Inhibition of PAK4; summary of the method: as §3
[28] = biological target: Vascular endothelial growth factor receptor 1 (Homo sapiens, UniProt P17948); assay: Inhibition of Flt1; summary of the method: as §1
[29] = Half life in iv dosed Sprague-Dawley rat; assay type: ADME, organism-based; conditions: in vivo
Summary of the method: (§4)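 Sprague-Dawley rats received 5 mg/kg intravenously. Half-life is reported in hours. AUC is total drug exposure after iv dosing, from t = 0 to t = ∞, in µg·h/mL.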

[30] = AUC in iv dosed Sprague-Dawley rat; assay type: ADME, organism-based; conditions: plasma; summary of the method: as §4
[31] = Half life in po dosed Sprague-Dawley rat; assay type: ADME, organism-based; conditions: in vivo
Summary of the method: (§5)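 Sprague-Dawley rats were dosed orally. Oral half-life is reported in hours and Cmax as the maximum plasma concentration in µM. AUC is total oral exposure from t = 0 to t = ∞, in µg·h/mL.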

[32] = Volume of distribution at steady state in iv dosed Sprague-Dawley rat; assay type: ADME, organism-based; conditions: in vivo, read-out: Vss
[33] = Tmax in po dosed Sprague-Dawley rat; assay type: ADME, organism-based; conditions: in vivo
[34] = biological target: Mitogen-activated protein kinase 13 (Homo sapiens, UniProt O15264)
[35] = Cmax in po dosed Sprague-Dawley rat; assay type: ADME, organism-based; parameters: route oral; conditions: in vivo; summary of the method: as §5
[36] = Volume of distribution in iv dosed Sprague-Dawley rat; assay type: ADME, organism-based; conditions: in vivo, read-out: Vdss
[37] = AUC in po dosed Sprague-Dawley rat; assay type: ADME, organism-based; conditions: plasma; summary of the method: as §5
[38] = Oral bioavailability in Sprague-Dawley rat; assay type: ADME, organism-based; conditions: in vivo
[39] = Plasma clearance in iv dosed Sprague-Dawley rat; assay type: ADME, organism-based

Chain of Activated CDC42 kinase 1 (Q07912 whole entry): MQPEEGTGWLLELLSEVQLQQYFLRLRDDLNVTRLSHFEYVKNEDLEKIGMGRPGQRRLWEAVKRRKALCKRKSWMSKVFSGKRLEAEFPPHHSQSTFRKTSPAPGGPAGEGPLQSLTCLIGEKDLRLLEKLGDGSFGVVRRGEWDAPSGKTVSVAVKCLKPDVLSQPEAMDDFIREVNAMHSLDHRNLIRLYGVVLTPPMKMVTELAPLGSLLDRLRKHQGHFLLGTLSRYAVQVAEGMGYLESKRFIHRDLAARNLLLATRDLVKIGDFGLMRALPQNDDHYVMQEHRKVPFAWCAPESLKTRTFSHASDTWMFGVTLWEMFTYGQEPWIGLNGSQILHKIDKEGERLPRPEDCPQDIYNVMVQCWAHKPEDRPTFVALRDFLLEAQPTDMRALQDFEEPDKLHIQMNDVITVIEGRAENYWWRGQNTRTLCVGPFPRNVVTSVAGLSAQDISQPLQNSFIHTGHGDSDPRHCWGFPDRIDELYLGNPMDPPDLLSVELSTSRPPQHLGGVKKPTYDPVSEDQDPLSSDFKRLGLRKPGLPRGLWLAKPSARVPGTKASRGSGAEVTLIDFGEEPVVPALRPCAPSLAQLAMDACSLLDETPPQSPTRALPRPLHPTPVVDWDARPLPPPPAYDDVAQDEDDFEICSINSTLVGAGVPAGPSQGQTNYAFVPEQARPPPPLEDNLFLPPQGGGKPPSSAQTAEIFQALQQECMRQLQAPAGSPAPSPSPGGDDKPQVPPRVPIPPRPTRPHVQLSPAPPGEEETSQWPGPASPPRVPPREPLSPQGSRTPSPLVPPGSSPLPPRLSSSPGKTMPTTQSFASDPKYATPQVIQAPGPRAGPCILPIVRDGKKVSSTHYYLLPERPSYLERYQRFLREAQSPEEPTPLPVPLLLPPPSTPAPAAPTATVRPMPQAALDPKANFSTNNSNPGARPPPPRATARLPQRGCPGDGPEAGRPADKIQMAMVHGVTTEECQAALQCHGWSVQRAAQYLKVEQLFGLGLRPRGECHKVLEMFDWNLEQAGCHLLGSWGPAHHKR
Chain of Receptor tyrosine-protein kinase erbB-2 (P04626 whole entry): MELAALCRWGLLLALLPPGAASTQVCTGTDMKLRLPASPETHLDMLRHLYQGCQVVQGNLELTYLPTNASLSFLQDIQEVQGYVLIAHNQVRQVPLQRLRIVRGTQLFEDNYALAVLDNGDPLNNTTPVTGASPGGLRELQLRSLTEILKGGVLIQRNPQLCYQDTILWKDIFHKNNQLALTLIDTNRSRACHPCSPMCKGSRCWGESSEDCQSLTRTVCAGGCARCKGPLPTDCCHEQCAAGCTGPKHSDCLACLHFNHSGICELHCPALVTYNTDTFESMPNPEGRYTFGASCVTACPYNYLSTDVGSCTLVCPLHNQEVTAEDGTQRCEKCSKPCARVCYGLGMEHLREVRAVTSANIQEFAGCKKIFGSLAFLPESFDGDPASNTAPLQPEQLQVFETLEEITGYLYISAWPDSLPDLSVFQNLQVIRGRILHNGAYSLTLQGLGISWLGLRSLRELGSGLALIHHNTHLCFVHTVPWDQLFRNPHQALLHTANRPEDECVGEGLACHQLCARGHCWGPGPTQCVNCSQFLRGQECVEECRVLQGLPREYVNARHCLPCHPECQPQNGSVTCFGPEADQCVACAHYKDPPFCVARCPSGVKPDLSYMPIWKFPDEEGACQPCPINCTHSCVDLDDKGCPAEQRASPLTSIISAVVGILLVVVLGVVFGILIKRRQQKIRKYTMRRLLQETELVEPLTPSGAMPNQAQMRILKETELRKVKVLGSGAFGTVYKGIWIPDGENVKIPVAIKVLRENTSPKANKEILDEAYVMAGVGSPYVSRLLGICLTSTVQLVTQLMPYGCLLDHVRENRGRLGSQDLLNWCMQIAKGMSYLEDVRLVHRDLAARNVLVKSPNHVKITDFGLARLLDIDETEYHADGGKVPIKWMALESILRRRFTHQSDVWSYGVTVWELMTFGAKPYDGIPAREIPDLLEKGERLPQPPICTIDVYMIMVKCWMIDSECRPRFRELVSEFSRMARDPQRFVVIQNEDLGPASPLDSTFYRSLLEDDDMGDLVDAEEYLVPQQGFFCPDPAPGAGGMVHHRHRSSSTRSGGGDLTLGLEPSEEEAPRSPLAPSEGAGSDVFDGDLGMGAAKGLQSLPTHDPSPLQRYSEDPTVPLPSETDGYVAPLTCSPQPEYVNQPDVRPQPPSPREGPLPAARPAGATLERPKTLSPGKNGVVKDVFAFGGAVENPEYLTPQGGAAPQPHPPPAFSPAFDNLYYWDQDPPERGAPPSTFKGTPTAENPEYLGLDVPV
Chain of Tyrosine-protein kinase Fyn (P06241 whole entry): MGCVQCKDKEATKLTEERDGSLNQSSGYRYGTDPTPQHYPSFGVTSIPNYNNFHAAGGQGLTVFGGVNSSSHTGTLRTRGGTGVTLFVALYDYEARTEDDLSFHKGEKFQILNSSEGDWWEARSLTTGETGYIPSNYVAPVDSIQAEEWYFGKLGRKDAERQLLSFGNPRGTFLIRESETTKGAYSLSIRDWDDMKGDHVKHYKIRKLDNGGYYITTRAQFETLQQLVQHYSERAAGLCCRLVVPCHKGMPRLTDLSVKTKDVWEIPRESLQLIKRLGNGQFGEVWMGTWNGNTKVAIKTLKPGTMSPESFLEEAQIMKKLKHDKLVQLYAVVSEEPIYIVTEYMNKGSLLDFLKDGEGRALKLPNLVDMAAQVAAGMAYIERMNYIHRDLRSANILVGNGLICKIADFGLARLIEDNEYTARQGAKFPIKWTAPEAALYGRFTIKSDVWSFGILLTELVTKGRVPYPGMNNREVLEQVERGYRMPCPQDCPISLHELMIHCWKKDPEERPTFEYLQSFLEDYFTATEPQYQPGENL
Chain of Tyrosine-protein kinase Blk (P51451 whole entry): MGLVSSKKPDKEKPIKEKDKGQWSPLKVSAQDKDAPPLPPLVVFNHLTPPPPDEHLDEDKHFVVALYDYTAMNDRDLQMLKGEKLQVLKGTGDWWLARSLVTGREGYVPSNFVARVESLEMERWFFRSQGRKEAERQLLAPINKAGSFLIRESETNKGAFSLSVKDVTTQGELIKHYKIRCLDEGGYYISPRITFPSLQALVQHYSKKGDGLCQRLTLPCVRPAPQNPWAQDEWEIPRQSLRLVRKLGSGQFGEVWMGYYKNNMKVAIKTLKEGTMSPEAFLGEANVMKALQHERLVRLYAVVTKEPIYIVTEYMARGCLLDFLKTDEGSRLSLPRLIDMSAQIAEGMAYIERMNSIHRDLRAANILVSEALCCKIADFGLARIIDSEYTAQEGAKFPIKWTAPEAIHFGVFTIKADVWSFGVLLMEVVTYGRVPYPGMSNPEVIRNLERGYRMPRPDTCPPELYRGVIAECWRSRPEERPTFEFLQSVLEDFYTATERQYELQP
Chain of Serine/threonine-protein kinase pim-2 (Q9P1W9 whole entry): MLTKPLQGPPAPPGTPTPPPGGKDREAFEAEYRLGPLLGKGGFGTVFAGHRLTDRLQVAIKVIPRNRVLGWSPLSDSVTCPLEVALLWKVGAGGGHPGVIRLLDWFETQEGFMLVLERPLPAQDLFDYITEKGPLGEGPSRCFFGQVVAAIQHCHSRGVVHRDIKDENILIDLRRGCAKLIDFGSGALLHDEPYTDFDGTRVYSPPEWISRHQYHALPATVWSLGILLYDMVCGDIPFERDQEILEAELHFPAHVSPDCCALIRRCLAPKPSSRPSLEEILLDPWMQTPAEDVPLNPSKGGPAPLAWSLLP
Chain of Tyrosine-protein kinase JAK3 (P52333 whole entry): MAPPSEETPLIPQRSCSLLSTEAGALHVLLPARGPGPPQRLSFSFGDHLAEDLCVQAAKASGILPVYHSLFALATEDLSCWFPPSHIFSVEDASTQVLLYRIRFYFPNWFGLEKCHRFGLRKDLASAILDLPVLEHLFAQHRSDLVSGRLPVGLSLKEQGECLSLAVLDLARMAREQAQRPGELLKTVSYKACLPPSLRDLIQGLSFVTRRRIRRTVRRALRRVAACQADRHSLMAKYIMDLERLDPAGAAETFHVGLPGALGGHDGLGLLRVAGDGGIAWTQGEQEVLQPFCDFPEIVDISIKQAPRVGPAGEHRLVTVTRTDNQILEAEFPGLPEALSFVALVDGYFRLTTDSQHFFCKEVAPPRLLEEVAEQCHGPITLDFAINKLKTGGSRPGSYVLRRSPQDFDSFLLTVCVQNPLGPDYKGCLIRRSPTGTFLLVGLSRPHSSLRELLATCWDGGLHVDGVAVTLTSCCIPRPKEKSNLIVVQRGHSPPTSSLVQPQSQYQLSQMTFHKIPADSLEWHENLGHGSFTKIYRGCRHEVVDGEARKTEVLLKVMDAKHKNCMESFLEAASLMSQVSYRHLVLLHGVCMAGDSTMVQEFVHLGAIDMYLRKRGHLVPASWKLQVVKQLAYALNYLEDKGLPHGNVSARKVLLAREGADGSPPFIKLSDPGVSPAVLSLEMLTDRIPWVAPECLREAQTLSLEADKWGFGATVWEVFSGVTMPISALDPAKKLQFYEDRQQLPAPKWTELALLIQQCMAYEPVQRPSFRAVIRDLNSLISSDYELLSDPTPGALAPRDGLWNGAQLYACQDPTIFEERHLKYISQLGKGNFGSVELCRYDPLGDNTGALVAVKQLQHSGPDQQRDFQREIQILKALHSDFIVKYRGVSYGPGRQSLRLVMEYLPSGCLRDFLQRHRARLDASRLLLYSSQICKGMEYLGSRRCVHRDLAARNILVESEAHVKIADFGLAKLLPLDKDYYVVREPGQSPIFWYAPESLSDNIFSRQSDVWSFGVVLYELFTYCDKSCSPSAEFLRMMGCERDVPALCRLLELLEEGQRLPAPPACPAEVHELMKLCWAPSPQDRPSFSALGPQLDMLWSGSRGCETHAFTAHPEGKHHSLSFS

| Compound | Ki [1] [nM] | Ki [3] [nM] | Ki [6] [nM] | Ki [8] [nM] | Ki [9] [nM] | Ki [10] [nM] | Ki [14] [nM] | Ki [16] [µM] | Ki [17] [µM] | Ki [19] [nM] | Ki [23] [nM] | Ki [25] [nM] | Ki [26] [µM] | Ki [28] [nM] | further results |
| --- | --- | --- | --- | --- | --- | --- | --- | --- | --- | --- | --- | --- | --- | --- | --- |
| CC(=O)Nc1cc(N)c(C#N)c(-c2ccccc2)n1 | > 1400 | > 810 | > 1700 | > 1700 | > 1400 | > 710 | > 1500 | > 9.4 | > 8.6 | > 1500 | > 1200 | > 1400 | > 9.5 | > 440 | Ki [2]: > 2700 nM; Ki [4]: > 4.7 µM; Ki [5]: > 3.8 µM; Ki [7]: > 5.2 µM; Ki [11]: > 1900 nM; Ki [12]: > 4.5 µM; Ki [13]: > 2500 nM; Ki [15]: > 3.2 µM; Ki [18]: > 1900 nM; Ki [20]: > 2900 nM; Ki [21]: > 2500 nM; Ki [22]: > 1900 nM; Ki [24]: > 2500 nM; Ki [27]: > 5.5 µM |
| CCOc1nc(NC(C)=O)cc(N)c1C#N | > 1400 | > 810 | > 1700 | > 1700 | > 1400 | > 710 | > 1500 | > 9.4 | > 8.6 | > 1500 | > 1200 | > 1400 | > 9.5 | > 440 | – |
| CCOc1nc(NC(=O)Cc2cc(OC)ccc2OC)cc(N)c1C#N | – | – | – | – | – | – | – | > 9.4 | > 8.6 | – | – | – | > 9.5 | – | half-life [29]: 84 min; AUC [30]: 4100 ng·h/mL; half-life [31]: 66 min; Vd [32]: 1.2 L/kg; Tmax [33]: 1.98 min; Ki [34]: > 6.9 µM; Cmax [35]: 310 nM; Vd [36]: 2.6 L/kg; AUC [37]: 110 ng·h/mL; bioavailability [38]: 2.7%; clearance [39]: 20 mL/min/kg |
